Results filed as inconclusive are left out.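 The calls were made as follows, unless noted: active = inhibition over a set limit, the all-compound mean plus 3 SD, in both replicate runs; inconclusive = over that limit in just one replicate run; inactive = at or under that limit in both runs.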
Key:
[1] = S. cerevisiae growth inhibition in permissive medium (OD615), pilot counter-assay for S. cerevisiae lifespan shortening project, permissive growth control (AID 705;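 active = growth inhibition above 25% in both replicates, a cutoff set 3 SD above the mean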); conditions: OD615, 24 h, at 10 µM, stronger effect = higher value
Method in brief: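 System: S. cerevisiae with engineered DeaD lifespan system. Medium: SC raffinose/galactose permissive medium. Doses: single compound dose of 10 µM, 0.25% DMSO final. Schedule: 24 h exposure, 30 °C. Measured by: OD615 turbidity read. Read-out: growth inhibition.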

[2] = S. cerevisiae growth inhibition in restrictive medium, OD615, pilot screen, restrictive growth control, yeast lifespan reduction project (AID 706;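 active = growth inhibition above a set limit, 3 SD over mean compound inhibition, in both replicates, cut at about 43% in these data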;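 also: modified DeaD lifespan yeast strain shifted to restrictive glucose medium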); conditions: OD615, 48 h, at 10 µM, stronger effect = higher value
Method in brief: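 Assay system – genetically modified Saccharomyces cerevisiae, DeaD replicative lifespan assay strain · Medium – CSMM-D glucose medium · Doses – 10 µM compound, 0.25% DMSO · Times – 4 h pre-incubation, 48 h exposure at 30 °C · Signal – optical density at 615 nm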

[3] = doxorubicin toxicity protection in MRP-1 cells – H69AR cells, CellTiter-Glo, duplicate, MRP-1 activator project, pilot screen (AID 807;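 active = viability increase at or above a cutoff of the median across tested compounds plus 3 SD, cut at about 8.5% in these data, passing the limit was not always enough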;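 also: compound pretreatment 18-22 h then 72 h combined with doxorubicin; 0% = doxorubicin alone and 100% = vehicle without doxorubicin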); conditions: H69AR viability with doxorubicin, CellTiter-Glo luminescence; at 10 µM; stronger effect = higher value
[4] = viability of HCT116 without oncogenic beta-catenin – human colon tumor cells, pilot screen (AID 823;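 active = cell viability at or below a set limit in both duplicate runs, the limit being the all-compound median minus 4 SD, cut at about 23% in these data, passing the limit was not always enough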;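 also: 0% = wells killed by 20 µM Hyamine and 100% = untreated DMSO cell wells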); conditions: HCT116 beta-catenin knockout viability, CellTiter-Glo, 60 h; at 10 µM; stronger effect = lower value
[5] = viability of PTEN-null HCT116 cells – cell-based, HCT116 clonal line, CellTiter-Glo, pilot screen (AID 824;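 active = viability at or below 27.92% in each of two runs, the all-compound median minus 4 SD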;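 also: 0% = 20 µM Hyamine control and 100% = vehicle cell control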); conditions: HCT116 PTEN-deleted viability, 60 h, at 10 µM, stronger effect = lower value
[6] = RAM pathway blockade in budding yeast – dse1pr::URA3 reporter, 5-FOA selection, pilot screen (AID 869);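 also: 0% = DMSO wells with no growth and 100% = 10 µM 1-NA-PP1 with full growth; RAM network block rescues cells from 5-FOA so hits raise OD615 growth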; conditions: S. cerevisiae dse1pr::URA3 5-FOA growth, OD615, 2 d; at 10 µM; stronger effect = higher value; strain carries analog-sensitive mutant Cbk1 kinase
[7] = RAM signaling pathway blockade in yeast – S. cerevisiae, Pdr1DBD-CYC8 efflux-inhibited sensitized strain, primary screen (AID 1298;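 active = RAM network inhibition above 8.4% in each of two replicates, 3 SD over the compound average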;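 also: 0% = DMSO untreated cells without growth and 100% = 10 µM 1-NA-PP1 full growth; higher means more yeast growth rescued from 5-FOA killing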); conditions: S. cerevisiae cbk1-as DSE1-URA3 strain, 5-FOA growth OD615, 2 d; at 50 µM; stronger effect = higher value

CCN1CCN(C(=O)C2CCN(Cc3nc(-c4cccc(Cl)c4)oc3C)CC2)CC1
inactive: growth inhibition [1] -1.82% | growth inhibition [2] -14.3% | viability increase [3] -4.04% | viability [4] 69% | viability [5] 72.4% | inhibition [6] 0.9% | RAM network inhibition [7] 1.16%

COc1cc(/C=N/n2cnnc2)ccc1OCCOc1ccccc1
inactive: growth inhibition [1] 0.295% | growth inhibition [2] 1.02% | viability increase [3] -3.68% | viability [4] 104% | viability [5] 91.8% | inhibition [6] 3.07% | RAM network inhibition [7] 5.62%

CC(=O)c1c(NC(=O)C(C)C)nc(C)nc1-c1ccccc1
inactive: growth inhibition [1] -6.5% | growth inhibition [2] -8.2% | viability increase [3] -0.66% | viability [4] 98.4% | viability [5] 100% | inhibition [6] 1.69% | RAM network inhibition [7] -0.83%

COc1ccc(NC(=O)CSc2nnc(Cn3c(=O)sc4ccccc43)n2C)cc1OC
inactive: growth inhibition [1] -10.7% | growth inhibition [2] -14.9% | viability increase [3] -2.38% | viability [4] 86.5% | viability [5] 92.2% | inhibition [6] 1.91% | RAM network inhibition [7] 4.34%

Cc1ccc(S(=O)(=O)N2C(=S)SCC2(C)C)cc1
inactive: growth inhibition [1] -0.04% | growth inhibition [2] 14.3% | viability increase [3] -1.47% | viability [4] 91.9% | viability [5] 83.5% | inhibition [6] -1.13% | RAM network inhibition [7] 0.51%

Cc1ccc(C2CC(c3ccc(Cl)cc3)n3nc(N)nc3N2)cc1 (configuration not stated)
inactive: growth inhibition [1] 1.88% | growth inhibition [2] 7.93% | viability increase [3] -0.27% | viability [4] 93.9% | viability [5] 93.5% | inhibition [6] 1.9% | RAM network inhibition [7] 8.2%

COc1ccc(Br)cc1S(=O)(=O)N1CCN=C1C
inactive: growth inhibition [1] -0.525% | growth inhibition [2] -18.3% | viability increase [3] -1.79% | viability [4] 91.1% | viability [5] 83.4% | inhibition [6] 0.79% | RAM network inhibition [7] -0.12%

CCCCSc1nnc(C)c(=O)[nH]1
inactive: growth inhibition [1] -8.76% | growth inhibition [2] -12.2% | viability increase [3] -0.85% | viability [4] 97.6% | viability [5] 102% | inhibition [6] 1.26% | RAM network inhibition [7] 7.32%

Cc1ccccc1S(=O)(=O)Cc1ccc(C(=O)N2CCN(C3CCCCC3)CC2)o1
inactive: growth inhibition [1] -9.92% | growth inhibition [2] -5.71% | viability increase [3] -1.48% | viability [4] 95.1% | viability [5] 89.6% | inhibition [6] 0.385% | RAM network inhibition [7] 4.62%

O=C(O)CCC(=O)N1CCc2cc(S(=O)(=O)Nc3ccc4c(c3)OCCO4)ccc21
inactive: growth inhibition [1] -4.35% | growth inhibition [2] -7.19% | viability increase [3] -1.45% | viability [4] 94% | viability [5] 96.3% | inhibition [6] 0.535% | RAM network inhibition [7] -1.56%

COC(=O)C1C(C(C)C)N(c2ccccc2)OC1(C)O (configuration not stated)
inactive: growth inhibition [1] -11.8% | growth inhibition [2] -7.98% | viability increase [3] -4.25% | viability [4] 103% | viability [5] 96.9% | inhibition [6] 0.93% | RAM network inhibition [7] 1.66%

Cc1nc2ccccn2c1/C(O)=C1\C(=O)C(=O)N(CCCN(C)C)C1c1ccc(Cl)cc1 (configuration not stated)
inactive: growth inhibition [1] -12.2% | growth inhibition [2] -4.13% | viability increase [3] -1.34% | viability [4] 109% | viability [5] 95.9% | inhibition [6] 0.18% | RAM network inhibition [7] -1.78%

O=C(Oc1ccnc2cc(Cl)ccc12)N1CCOCC1
inactive: growth inhibition [1] -4.51% | growth inhibition [2] 5.71% | viability increase [3] -3.29% | viability [4] 87.3% | viability [5] 87.8% | inhibition [6] 1.1% | RAM network inhibition [7] 7.61%

N#Cc1nc(-c2ccccc2F)oc1NCc1ccccc1
inactive: growth inhibition [1] -4.66% | growth inhibition [2] 11.3% | viability increase [3] 1.59% | viability [4] 107% | viability [5] 90.5% | inhibition [6] 1.98% | RAM network inhibition [7] 3.96%

COc1ccc(OC)c(C2CC(=O)c3c([nH]c(C(=O)OCC4CCCO4)c3C)C2)c1 (configuration not stated)
inactive: growth inhibition [1] -8.91% | growth inhibition [2] -10.4% | viability increase [3] -4.85% | viability [4] 43.8% | viability [5] 39% | inhibition [6] 1.52% | RAM network inhibition [7] 0.79%

COc1ccc(CN2CCCCC2C(=O)Nc2ccc(OC)c(OC)c2)cc1OC (configuration not stated)
inactive: growth inhibition [1] -10.9% | growth inhibition [2] -12.6% | viability increase [3] -1.88% | viability [4] 95.8% | viability [5] 93.3% | inhibition [6] 0.01% | RAM network inhibition [7] 0.21%

O=S(=O)(c1ccc(Br)cc1)N1CCn2c(nc3ccccc32)C1
inactive: growth inhibition [1] -6.87% | growth inhibition [2] -3.65% | viability increase [3] -2.52% | viability [4] 101% | viability [5] 97.5% | inhibition [6] 2.46% | RAM network inhibition [7] 6.31%

COc1ccc(NC(=O)c2ccc(CN3CCN(c4ccccc4)CC3)cc2)cc1
inactive: growth inhibition [1] -7.38% | growth inhibition [2] -9.14% | viability increase [3] -0.09% | viability [4] 67.4% | viability [5] 73.1% | inhibition [6] 2.54% | RAM network inhibition [7] 9.97%

Cc1cc(Nc2cccc(F)c2)n2ncnc2n1
inactive: growth inhibition [1] -0.15% | growth inhibition [2] 12.3% | viability increase [3] 0% | viability [4] 101% | viability [5] 106% | inhibition [6] 1.23% | RAM network inhibition [7] 0.16%

CCOC(=O)CNC(=O)c1cn(CC(C)C)c(=O)c2cc(OC)c(OC)cc12
inactive: growth inhibition [1] -5.46% | growth inhibition [2] -6.08% | viability increase [3] -1.77% | viability [4] 105% | viability [5] 101% | inhibition [6] -0.375% | RAM network inhibition [7] 4.17%

COc1ccc(N2CC(C(=O)NC3CC(C)(C)NC(C)(C)C3)CC2=O)cc1 (configuration not stated)
inactive: growth inhibition [1] -9.42% | growth inhibition [2] -4.41% | viability increase [3] 0.06% | viability [4] 99.8% | viability [5] 104% | inhibition [6] 0.515% | RAM network inhibition [7] 2.14%

CCOc1ccc(C2NC(=O)c3n[nH]c(C)c32)cc1 (configuration not stated)
inactive: growth inhibition [1] -3.56% | growth inhibition [2] 8.35% | viability increase [3] 1.63% | viability [4] 107% | viability [5] 103% | inhibition [6] 1.07% | RAM network inhibition [7] 0.36%

Cc1ccc(C2c3c(oc4ccc(C)cc4c3=O)C(=O)N2CCCN2CCOCC2)cc1 (configuration not stated)
inactive: growth inhibition [1] -8.48% | growth inhibition [2] -3.63% | viability increase [3] -5.72% | viability [4] 77.3% | viability [5] 84.1% | inhibition [6] 0.99% | RAM network inhibition [7] -1.21%

O=C(CCCC1=NS(=O)(=O)c2ccccc2N1)N1CCN(c2ccc(Cl)cc2)CC1
inactive: growth inhibition [1] -17.7% | growth inhibition [2] -0.86% | viability increase [3] -0.04% | viability [4] 91.7% | viability [5] 78.3% | inhibition [6] 0.37% | RAM network inhibition [7] 0.9%

COc1ccc(-c2ccc(=O)n(CC(=O)N3CCN(c4ccccc4OC)CC3)n2)cc1
inactive: growth inhibition [1] -4.48% | growth inhibition [2] 12% | viability increase [3] 2.33% | viability [4] 89.7% | viability [5] 92.9% | inhibition [6] 1.15% | RAM network inhibition [7] 7.61%

C=CCn1c(SCc2ccc(F)cc2)nc2c1c(=O)[nH]c(=O)n2C
inactive: growth inhibition [1] -8.99% | growth inhibition [2] -8.69% | viability increase [3] -2.64% | viability [4] 96.9% | viability [5] 89% | inhibition [6] 0.25% | RAM network inhibition [7] 2.71%

O=C(Oc1ccccc1)N1CCN(c2ccc(F)cc2)CC1
inactive: growth inhibition [1] -11.1% | growth inhibition [2] -5.32% | viability increase [3] 1.92% | viability [4] 95.8% | viability [5] 85.5% | inhibition [6] 0.665% | RAM network inhibition [7] 5.1%

N#Cc1nc(COc2ccccc2F)oc1NCc1ccc(F)cc1
inactive: growth inhibition [1] -5.23% | growth inhibition [2] 6.15% | viability increase [3] -4.08% | viability [4] 92.1% | viability [5] 90.7% | inhibition [6] 0.39% | RAM network inhibition [7] 8.3%

Fc1ccc(-n2[nH]nnc2=S)cc1N1CCCC1
inactive: growth inhibition [1] -3.75% | growth inhibition [2] 3.59% | viability increase [3] -1.28% | viability [4] 104% | viability [5] 99.6% | inhibition [6] -0.32% | RAM network inhibition [7] -2.49%

C=CCNc1nc2c(c(=O)n(C)c(=O)n2C)n1CC
inactive: growth inhibition [1] 1.76% | growth inhibition [2] 3.36% | viability increase [3] -2.38% | viability [4] 107% | viability [5] 99.1% | inhibition [6] 2.24% | RAM network inhibition [7] 3.73%

Cn1nc(-c2ccc(Cl)cc2)c2cc(C(=O)N3CCN(c4ccccn4)CC3)sc21
inactive: growth inhibition [1] -0.13% | growth inhibition [2] 28.7% | viability increase [3] -5.31% | viability [4] 37% | viability [5] 35.1% | inhibition [6] -0.47% | RAM network inhibition [7] 4.7%

COC(=O)c1sc(NC(=O)C2CCCCC2C(=O)O)c(C(=O)OC)c1C (configuration not stated)
inactive: growth inhibition [1] -5.95% | growth inhibition [2] 0.13% | viability increase [3] -2.78% | viability [4] 104% | viability [5] 94.6% | inhibition [6] 2.49% | RAM network inhibition [7] 6.27%

CCC(C)Sc1nc2c(c(=O)[nH]c(=O)n2C)n1Cc1ccccc1Cl (configuration not stated)
inactive: growth inhibition [1] -0.795% | growth inhibition [2] 8.91% | viability increase [3] -1.95% | viability [4] 81.6% | viability [5] 82.2% | inhibition [6] 0.75% | RAM network inhibition [7] 4.89%

CCOC(=O)C1C(=O)Oc2ccc3ccccc3c2C1C1CCOC1=O (configuration not stated)
inactive: growth inhibition [1] -5.13% | growth inhibition [2] -1.85% | viability increase [3] -2.53% | viability [4] 99.5% | viability [5] 97.6% | inhibition [6] 0.105% | RAM network inhibition [7] -1.08%

Cn1c(C(=O)NCCCN2CCCC2=O)cc2c(=O)n(C)c3ccccc3c21
inactive: growth inhibition [1] -6.28% | growth inhibition [2] -1.63% | viability increase [3] -4.16% | viability [4] 108% | viability [5] 94.4% | inhibition [6] 1.69% | RAM network inhibition [7] 0.06%

Cc1cc(C)n(CC(=O)n2c3ccccc3c3ccccc32)n1
inactive: growth inhibition [1] 5.86% | growth inhibition [2] -3.37% | viability increase [3] -3.82% | viability [4] 78.2% | viability [5] 91.7% | inhibition [6] 0.155% | RAM network inhibition [7] -1.18%

From PubChem BioAssay
